Like-named read-outs stand apart in the source and are kept apart here.
Columns and labels:
[1] = target: T1, PaTrmD (Pseudomonas aeruginosa, UniProt Q9HXQ1); assay: TrmD inhibitor assay; type: biochemical; details: for reduction of enzyme inhibitory activity compared with the alkyl chain: ethylene glycol substituents
T1 sequence (Q9HXQ1 5-250): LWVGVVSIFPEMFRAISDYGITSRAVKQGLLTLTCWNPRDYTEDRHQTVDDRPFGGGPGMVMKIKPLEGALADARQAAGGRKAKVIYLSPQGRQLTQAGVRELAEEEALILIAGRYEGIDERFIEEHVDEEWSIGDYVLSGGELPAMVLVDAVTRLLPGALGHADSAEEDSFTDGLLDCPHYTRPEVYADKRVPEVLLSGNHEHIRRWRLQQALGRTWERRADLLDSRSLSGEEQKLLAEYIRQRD
Summary of the method: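 E. coli-expressed PaTrmD (IMAC and size-exclusion purified, 8 nM) was preincubated 15 min at ambient temperature with serially diluted inhibitor (0–500 μM). Reaction buffer was 50 mM Tris-HCl pH 8.0, 80 mM NaCl, 1 mM MgCl2, 0.5 mM DTT and 0.01% Triton X-100, with 2 μM SAM and 0.5 μM in vitro-transcribed tRNALeu(CAG). Reactions ran 45 min at 37 °C. SAH was detected by MTase-Glo luminescence against an SAH standard curve.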

[2] = target: T1, PaTrmD; details: ref 15 (Hill et al.); cited from earlier work
[3] = target: T2, SaTrmD (Staphylococcus aureus, UniProt Q2FZ43); details: cited from earlier work
T2 sequence (Q2FZ43 1-245): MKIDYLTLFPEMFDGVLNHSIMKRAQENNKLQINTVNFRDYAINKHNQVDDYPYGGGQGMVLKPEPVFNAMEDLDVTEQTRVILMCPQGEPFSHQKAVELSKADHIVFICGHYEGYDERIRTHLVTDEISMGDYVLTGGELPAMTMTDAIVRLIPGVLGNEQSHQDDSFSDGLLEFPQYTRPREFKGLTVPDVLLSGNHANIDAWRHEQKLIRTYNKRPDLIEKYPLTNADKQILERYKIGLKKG

[4] = tested on: bacteria; details: in words; cited from earlier work
[5] = target: T1, PaTrmD; assay: Thermal stability; type: binding
[6] = target: T1, PaTrmD; assay: Surface plasmon resonance; type: binding; details: SPR
[7] = tested on: collection of Gram-positive and Gram-negative bacteria; assay: Single-dose; type: cell-based; details: against Gram-positive bacteria and mycobacteria; single dose 100 μM
[8] = PaTrmD, O^6-substituted thienopyrimidinones, NA = not active up to 50 μM

**Q.** With `O=C(NCc1ccc(CN2CCOCC2)cc1)c1csc2nc[nH]c(=O)c12` [Compound 10, N-(4-(Morpholinomethyl)benzyl)-4-oxo-3,4-dihydrothieno[2,3-d]pyrimidine-5-carboxamide] as the compound, how does the “reduction of inhibitory activity compared with AZ51” value ([1]; PaTrmD) read?
**A.** The value was 6–16 fold.

**Q.** With “4-Methoxy-N-(4-(morpholinomethyl)benzyl)thieno[2,3-d]pyrimidine-5-carboxamide [Compound 45]” as the compound, how does the IC50 [1, 8] read?
**A.** Its IC50 is over 50 µM.

**Q.** With “N-(4-(Morpholinomethyl)benzyl)-4-propoxythieno[2,3-d]pyrimidine-5-carboxamide [Compound 46]” as the compound, how does the IC50 [1, 8] read?
**A.** The IC50 was over 50 µM.

**Q.** What does the source list for `NC1CCN(Cc2ccc(CNC(=O)c3csc4nc[nH]c(=O)c34)cc2)CC1` [AZ51]?
**A.** IC50 [2]: 0.039 µM; IC50 [3]: 1.2 µM; antibacterial activity [4]: lacked antibacterial activity; Tm higher than thermostabilization conferred by SAH [5]: 17 °C; faster on-rate (association rate) compared to SAH ([6]; PaTrmD): ~2 fold; slower off-rate (dissociation rate) compared to SAH ([6]; PaTrmD): ~30 fold

**Q.** With `O=C(NCc1ccc(CNC23CC4CC(CC(C4)C2)C3)cc1)c1csc2nc[nH]c(=O)c12` [Compound 17, N-(4-((((3s,5s,7s)-Adamantan-1-yl)amino)methyl)benzyl)-4-oxo-3,4-dihydrothieno[2,3-d]pyrimidine-5-carboxamide] as the compound, how does the “TrmD inhibitory activity (in words)” value ([1]; PaTrmD) read?
**A.** The value was “submicromolar activity”.

**Q.** For “N-(4-((Octylamino)methyl)benzyl)-4-propoxythieno[2,3-d]pyrimidine-5-carboxamide [Compound 43]”, which IC50 [1, 8] is on record?
**A.** The IC50 was over 50 µM.

**Q.** Which “growth inhibitory activity at 100 μM” value [7] does the source give for `CCCCCCCCCCCCNCc1ccc(CNC(=O)c2csc3nc[nH]c(=O)c23)cc1` [Compound 24, N-(4-((Dodecylamino)methyl)benzyl)-4-oxo-3,4-dihydrothieno[2,3-d]pyrimidine-5-carboxamide] here?
**A.** Its value is “showed growth inhibitory activity”.

**Q.** With “N-(4-((Benzylamino)methyl)benzyl)-4-propoxythieno[2,3-d]pyrimidine-5-carboxamide [Compound 40]” as the compound, how does the IC50 [1, 8] read?
**A.** The IC50 was over 50 µM.

**Q.** For `O=C(NCc1ccc(CNC2CCCCC2)cc1)c1csc2nc[nH]c(=O)c12` [Compound 16, N-(4-((Cyclohexylamino)methyl)benzyl)-4-oxo-3,4-dihydrothieno[2,3-d]pyrimidine-5-carboxamide], which “TrmD inhibitory activity (in words)” value ([1]; PaTrmD) is on record?
**A.** Its value is “submicromolar activity”.

**Q.** With “4-(Hexyloxy)-N-(4-((octylamino)methyl)benzyl)thieno[2,3-d]pyrimidine-5-carboxamide [Compound 44]” as the compound, how does the IC50 [1, 8] read?
**A.** Its IC50 is over 50 µM.

**Q.** Which IC50 [1] does the source give for `CCCCCCCCNCc1ccc(CNC(=O)c2csc3nc[nH]c(=O)c23)cc1` [Compound 15, N-(4-((Octylamino)methyl)benzyl)-4-oxo-3,4-dihydrothieno[2,3-d]pyrimidine-5-carboxamide] here?
**A.** Its IC50 is 0.02 ± 0.01 µM.

**Q.** And the “increase of IC50 when tRNA concentration was increased” value ([1]; PaTrmD, tRNA competition assay, from 0.02 to 0.26 μM)?
**A.** The value was 13 fold.

**Q.** What about the “higher binding affinity (KD) to PaTrmD compared with AZ51” value [6] of the same compound?
**A.** The value was about 50 fold.

**Q.** And the “growth inhibitory activity at 100 μM” value [7]?
**A.** The value was “showed growth inhibitory activity”.

**Q.** For `O=C(NCc1ccc(CN2CCCCC2)cc1)c1csc2nc[nH]c(=O)c12` [Compound 9, 4-Oxo-N-(4-(piperidin-1-ylmethyl)benzyl)-3,4-dihydrothieno[2,3-d]pyrimidine-5-carboxamide], which “reduction of inhibitory activity compared with AZ51” value ([1]; PaTrmD) is on record?
**A.** The value was 6–16 fold.

**Q.** For `CCOCCOCCNCc1ccc(CNC(=O)c2csc3nc[nH]c(=O)c23)cc1` [Compound 26, N-(4-(((2-(2-Ethoxyethoxy)ethyl)amino)methyl)benzyl)-4-oxo-3,4-dihydrothieno[2,3-d]pyrimidine-5-carboxamide], which “reduction of enzyme inhibitory activity compared with the alkyl chain” value ([1]; PaTrmD) is on record?
**A.** The value was 4–8 fold.

**Q.** With `O=C(NCc1ccc(CNCCOCCO)cc1)c1csc2nc[nH]c(=O)c12` [Compound 25, N-(4-(((2-(2-Hydroxyethoxy)ethyl)amino)methyl)benzyl)-4-oxo-3,4-dihydrothieno[2,3-d]pyrimidine-5-carboxamide] as the compound, how does the “reduction of enzyme inhibitory activity compared with the alkyl chain” value ([1]; PaTrmD) read?
**A.** Its value is 4–8 fold.

**Q.** With `CCCCCCCCCCNCc1ccc(CNC(=O)c2csc3nc[nH]c(=O)c23)cc1` [Compound 23, N-(4-((Decylamino)methyl)benzyl)-4-oxo-3,4-dihydrothieno[2,3-d]pyrimidine-5-carboxamide] as the compound, how does the “growth inhibitory activity at 100 μM” value [7] read?
**A.** The value was “showed growth inhibitory activity”.

**Q.** For “N-(4-((Benzylamino)methyl)benzyl)-4-methoxythieno[2,3-d]pyrimidine-5-carboxamide [Compound 39]”, which IC50 [1, 8] is on record?
**A.** The IC50 was over 50 µM.

**Q.** Which “TrmD inhibitory activity (in words)” value ([1]; PaTrmD) does the source give for `CCCCCCCCN(Cc1ccccc1)Cc1ccc(CNC(=O)c2csc3nc[nH]c(=O)c23)cc1` [Compound 20, N-(4-((Benzyl(octyl)amino)methyl)benzyl)-4-oxo-3,4-dihydrothieno[2,3-d]pyrimidine-5-carboxamide] here?
**A.** The value was “nearly abolished”.

**Q.** For `O=C(NCc1ccc(CNCc2ccccc2)cc1)c1csc2nc[nH]c(=O)c12` [Compound 14, N-(4-((Benzylamino)methyl)benzyl)-4-oxo-3,4-dihydrothieno[2,3-d]pyrimidine-5-carboxamide], which “TrmD inhibitory activity (in words)” value ([1]; PaTrmD) is on record?
**A.** Its value is “submicromolar activity”.

Source: article PMC6748665 (Journal of Medicinal Chemistry, 2019)
